In ChEMBL document CHEMBL2040790 (Bioorg Med Chem Lett, 2012):
Activity calls are given as the source filed them. The calls are words filed in the database; no cut-off is given here.

Legend:
[1] = system: La Crosse virus; experiment: Antiviral activity against La Crosse virus infected in african green monkey Vero cells assessed as inhibition of virus-induced cytopathic effect at 5 uM after 4 days by spectrophotometric analysis; type: functional, organism-based
Summary of the method: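 Primary screen run at one fixed concentration of 5 μM. Compounds active at that level were then carried into dose-response testing (0.009–25 μM) against RVFV and LACV.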

[2] = system: Rift Valley fever virus; experiment: Antiviral activity against Rift Valley fever virus at 5 uM; type: functional, organism-based
Summary of the method: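 Single-concentration primary screen at 5 μM. Molecules active there and bearing viable scaffolds were then taken into concentration-response testing over 0.009–25 μM.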

[3] = system: Ebolavirus; experiment: Antiviral activity against Ebola virus; type: functional
[4] = system: Vaccinia virus; experiment: Antiviral activity against Vaccinia virus; type: functional, organism-based; conditions: Orthopoxvirus vaccinia
[5] = system: Human immunodeficiency virus 1; experiment: Antiviral activity against Human immunodeficiency virus 1; type: functional, organism-based
[6] = system: Tacaribe virus; experiment: Antiviral activity against Tacaribe virus; type: functional, organism-based; conditions: Mammarenavirus tacaribeense
[7] = system: Mammarenavirus choriomeningitidis; experiment: Antiviral activity against Lymphocytic choriomeningitis virus; type: functional
[8] = system: Encephalomyocarditis virus; experiment: Antiviral activity against Encephalomyocarditis virus; type: functional, organism-based
[9] = system: Sindbis virus; experiment: Antiviral activity against Sindbis virus; type: functional, organism-based
[10] = system: Dengue virus; experiment: Antiviral activity against Dengue virus; type: functional, organism-based
[11] = system: Orthohantavirus andesense; experiment: Antiviral activity against Andes virus; type: functional
[12] = system: Respiratory syncytial virus; experiment: Antiviral activity against Respiratory syncytial virus; type: functional, organism-based
[13] = system: unidentified influenza virus; experiment: Antiviral activity against influenza virus; type: functional, organism-based
[14] = system: La Crosse virus; experiment: Antiviral activity against La Crosse virus infected in african green monkey Vero cells assessed as inhibition of virus-induced cytopathic effect by fluorometric analysis; type: functional, organism-based
[15] = system: Vero; experiment: Cytotoxicity against african green monkey Vero cells; type: cell-based; conditions: chlorocebus sabaeus
[16] = system: Vaccinia virus; experiment: Antiviral activity against Vaccinia virus at 25 uM during single experiment set up; type: functional, organism-based; conditions: Orthopoxvirus vaccinia
[17] = system: La Crosse virus; experiment: Antiviral activity against La Crosse virus infected in african green monkey Vero cells assessed as inhibition of virus-induced cytopathic effect at 25 uM during single experiment set up by fluorometric analysis; type: functional, organism-based
[18] = system: Vaccinia virus; experiment: Antiviral activity against Vaccinia virus during single experiment set up; type: functional, organism-based; conditions: Orthopoxvirus vaccinia
[19] = Solubility of the compound in water; type: physicochemical
[20] = Solubility of the compound in simulated gastric fluid; type: physicochemical
[21] = Solubility of the compound in Caco2 transport buffer; type: physicochemical, Caco-2
[22] = system: Vaccinia virus; experiment: Antiviral activity against Vaccinia virus at 25 uM during one experiment of multiple experiment set up; type: functional, organism-based; conditions: Orthopoxvirus vaccinia
[23] = system: La Crosse virus; experiment: Antiviral activity against La Crosse virus infected in african green monkey Vero cells assessed as inhibition of virus-induced cytopathic effect during single experiment set up by fluorometric analysis; type: functional, organism-based

SMILES | EC50 [4] [µM] | EC50 [14] [µM] | Activity [16] | Activity [17] | also measured
COc1cc(NC(=S)NC(=O)c2ccc(C(C)(C)C)cc2)ccc1NC(=O)c1ccccc1Cl | 0.25 | 0.27 |  |  | Activity [1]: Active; Activity [2]: Active; Activity [3]: Active; Activity [5]: Active; Activity [6]: Active; Activity [7]: Active; Activity [8]: Active; Activity [9]: Active; Activity [10]: Active; Activity [11]: Active; Activity [12]: Active; Activity [13]: Active
CNc1cccc(C(=O)Nc2ccc(NC(=S)NC(=O)c3ccc(C(C)(C)C)cc3)cc2OC)c1.Cl | 1.63 | > 25 |  |  | Activity [15]: Toxic
COc1cc(NC(=S)NC(=O)c2ccc(C(C)(C)C)cc2)ccc1N | 2.09 | 1.69 | inactive | inactive | 
Cc1c(Cl)cccc1NC(=S)NC(=O)c1ccc(C(C)(C)C)cc1 | 6.47 | 0.919 | inactive | inactive | 
CC(C)(C)c1ccc(C(=O)NC(=S)Nc2cc(C(C)(C)C)ccc2O)cc1 | 0.98 | 3.42 |  |  | Activity [15]: Toxic
CC(C)(C)c1ccc(C(=O)NC(=S)Nc2ccc(N3CCCCC3)cc2)cc1 | > 25 | > 25 | inactive | inactive | Activity [15]: Toxic
CC(C)(C)c1ccc(C(=O)NC(=S)Nc2ccccc2C(=O)O)cc1 | > 25 | > 25 |  |  | EC50 [18]: 2.29 µM
COc1cc(NC(=S)NC(=O)c2ccc(C(C)(C)C)cc2)ccc1NC(=O)c1cccc(C(=O)O)c1 | > 25 |  | inactive | inactive | 
CC(C)(C)c1ccc(C(=O)NC(=S)Nc2ccc(N3CCOCC3)cc2)cc1 | > 25 | > 25 | inactive | inactive | Activity [15]: Toxic
CNc1ccc(NC(=S)NC(=O)c2ccc(C(C)(C)C)cc2)c(Cl)c1.Cl | 0.33 | 0.24 |  |  | solubility [19]: 0.2 µg/mL; solubility ([20]; simulated gastric fluid, read-out: solubility): 3.2 µg/mL; solubility [21]: 0.1 µg/mL
Cc1ccc(O)c(NC(=S)NC(=O)c2ccc(C(C)(C)C)cc2)c1 | > 25 | > 25 |  |  | Activity [15]: Toxic
COc1cc(NC(=S)NC(=O)c2ccc(C(C)(C)C)cc2)ccc1NC(=O)c1ccc(C(=O)O)cc1 | > 25 | > 25 | inactive | inactive | 
CC(C)(C)c1ccc(C(=O)NC(=S)Nc2ccc(N)c(N)c2)cc1 | > 25 | > 25 |  |  | EC50 [18]: 7.78 µM
Cc1ccc(Cl)c(NC(=S)NC(=O)c2ccc(C(C)(C)C)cc2)c1 | 0.66 | 1.67 |  | inactive | 
CC(=O)N1CCN(c2ccc(NC(=S)NC(=O)c3ccc(C(C)(C)C)cc3)cc2)CC1 | > 25 | > 25 | inactive | inactive | Activity [15]: Toxic
CC(C)(C)c1ccc(C(=O)NC(=S)Nc2ccc(CN3CCCCC3)cc2)cc1 | > 25 | > 25 | inactive | inactive | Activity [15]: Toxic
CC(C)(C)c1ccc(C(=O)NC(=S)Nc2cc(Cl)ccc2Cl)cc1 | 2.42 | 2.45 | inactive | inactive | 
CC(C)(C)c1ccc(C(=O)NC(=S)Nc2cccc(N)c2)cc1 | 2.72 | 2.19 | inactive |  | 
CNc1ccc(C(=O)Nc2ccc(NC(=S)NC(=O)c3ccc(C(C)(C)C)cc3)cc2OC)cc1.Cl | 0.81 | > 25 | inactive |  | Activity [15]: Toxic

SMILES | EC50 [4] [µM] | EC50 [14] [µM] | Activity [16] | Activity [17] | also measured
CC(C)(C)c1ccc(C(=O)NC(=S)Nc2ccccc2Cl)cc1 | 0.35 | 0.28 |  |  | Activity [1]: Active; Activity [2]: Active
CN(C)c1ccc(NC(=S)NC(=O)c2ccc(C(C)(C)C)cc2)c(Cl)c1.Cl | 3.26 | 1.55 |  |  | solubility ([20]; simulated gi fluid, BLD = below limit of detection): BLD
COc1cc(NC(=S)NC(=N)c2ccc(C(C)(C)C)cc2)ccc1NC(=O)c1ccccc1Cl | 7.64 | 3.01 |  |  | Activity [22]: inactive
CC(C)(C)c1ccc(C(=O)NC(=S)Nc2ccccc2CN)cc1 | > 25 | > 25 |  |  | EC50 [23]: 6.93 µM
CC(C)(C)c1ccc(C(=O)NC(=S)Nc2ccc(NC(=O)c3ccccc3)cc2)cc1 | 0.17 | 0.15 | inactive | inactive | 
CC(C)(C)c1ccc(C(=O)NC(=S)Nc2ccccc2)cc1 | 5.57 | 5.01 |  | inactive | 
Cc1cccc(NC(=S)NC(=O)c2ccc(C(C)(C)C)cc2)c1C | 1.83 | 2.59 |  |  | 
COc1cc(NC(=S)NC(=O)c2ccc(C(C)(C)C)cc2)ccc1NC(=S)c1ccccc1Cl | 0.99 | 0.64 |  |  | 
CC(C)(C)c1ccc(C(=O)NC(=S)Nc2ccccc2N)cc1 | > 25 | > 25 |  |  | 
CC(C)(C)c1ccc(C(=O)NC(=S)Nc2cccc(NC(=O)c3ccccc3Cl)c2)cc1 | > 25 | > 25 |  |  | 
CC(C)(C)c1ccc(C(=O)NC(=S)Nc2cccc(C(F)(F)F)c2Cl)cc1 | 1.83 | 0.85 |  |  | 
CC(C)(C)c1ccc(C(=O)NC(=S)Nc2ccc(NC(=O)c3ccccc3Cl)c(N)c2)cc1 | 0.06 | 0.05 |  |  | 
CC(C)(C)c1ccc(C(=O)NC(=S)Nc2ccc(CN3CCOCC3)cc2)cc1 | > 25 | > 25 | inactive | inactive | Activity [15]: Toxic
CC(C)(C)c1ccc(C(=O)NC(=S)Nc2ccc(Nc3cccnc3)cc2)cc1 | 24.5 | > 25 |  |  | 
CC(C)(C)c1ccc(C(=O)NC(=S)Nc2ccc(N)cc2)cc1 | 4.41 | 2.27 | inactive |  | 
Cc1cccc(Cl)c1NC(=S)NC(=O)c1ccc(C(C)(C)C)cc1 | 2.49 | 0.94 |  |  | 
COc1cc(NC(=S)NC(=O)c2ccc(C(C)(C)C)cc2)ccc1NC(=O)c1ccc(N)cc1 | 20 | > 25 |  |  | 
Cc1cc(C)cc(NC(=S)NC(=O)c2ccc(C(C)(C)C)cc2)c1 | 3.48 | 4.43 |  | inactive | 
Cc1ccc(NC(=S)NC(=O)c2ccc(C(C)(C)C)cc2)cc1C | 3.93 | 1.23 |  |  | 
